# Laboratory results taken from ChEMBL document CHEMBL1136151, “Suzuki cross-coupling approaches to the synthesis of bioactive 3-substituted and 5-substituted-4-methoxy-6-methyl-2-pyrones” (Bioorg Med Chem Lett, 2003).
# Tested on: Aspergillus niger
# Experiment: Percent growth of Aspergillus niger after 7 days of incubation
# Format: functional
# Parameters: concentration or dose not given beside the values
# Outline: (§1)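 Fungal plate assay: pyrone dissolved in absolute EtOH at 10mg/mL and pipetted 2 cm offset from the centre of the plate containing the organism. EtOH alone served as control. Growth is recorded as percentage of the organism after 72 h and after 7 days of incubation.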
row,Compound,Growth
1,COc1cc(C)oc(=O)c1-c1ccc(Cl)cc1,95%
2,CCCCCC/C=C/c1cc(C)oc(=O)c1,94%
3,COc1cc(=O)oc(C)c1-c1ccccc1,>90%
4,COc1cc(=O)oc(C)c1/C=C/c1ccccc1,90%

# Tested on: Saccharomyces cerevisiae
# Experiment: Antimicrobial activity against Saccharomyces cerevisiae was determined after 48 hours of incubation
# Format: functional
# Outline: (§2)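 Disk diffusion on yeast plates: cellulose disks carrying test compound, with an EtOH control. Incubation 48 h. The inhibition zone radius is recorded in mm.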
row,Compound,Activity
1,COc1cc(C)oc(=O)c1-c1ccc(Cl)cc1,30 mm
2,CCCCCC/C=C/c1cc(C)oc(=O)c1,0 mm
3,COc1cc(=O)oc(C)c1-c1ccccc1,0 mm
4,COc1cc(=O)oc(C)c1/C=C/c1ccccc1,0 mm

# Tested on: Thanatephorus cucumeris
# Experiment: Percent growth of Rhizoctonia solani after 7 days of incubation
# Format: functional
# Parameters: concentration or dose not given beside the values
# Outline: as §1
row,Compound,Growth
1,COc1cc(C)oc(=O)c1-c1ccc(Cl)cc1,100%
2,CCCCCC/C=C/c1cc(C)oc(=O)c1,100%
3,COc1cc(=O)oc(C)c1-c1ccccc1,100%
4,COc1cc(=O)oc(C)c1/C=C/c1ccccc1,100%

# Tested on: Bacillus subtilis
# Experiment: Antimicrobial activity against Bacillus subtilis was determined after 96 hours of incubation
# Format: functional
# Outline: (§3)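 Disk diffusion: cellulose disks loaded with test compound and placed on bacterial plates, with an EtOH control disk. Incubation 96 h. Read-out is the radius (mm) of the inhibition zone.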
row,Compound,Activity
1,COc1cc(C)oc(=O)c1-c1ccc(Cl)cc1,17 mm
2,CCCCCC/C=C/c1cc(C)oc(=O)c1,18 mm
3,COc1cc(=O)oc(C)c1-c1ccccc1,6 mm
4,COc1cc(=O)oc(C)c1/C=C/c1ccccc1,6 mm

# Tested on: Thanatephorus cucumeris
# Experiment: Percent growth of Rhizoctonia solani after 72 hours of incubation
# Format: functional
# Parameters: concentration or dose not given beside the values
# Outline: as §1
row,Compound,Growth
1,COc1cc(C)oc(=O)c1-c1ccc(Cl)cc1,51%
2,CCCCCC/C=C/c1cc(C)oc(=O)c1,44%
3,COc1cc(=O)oc(C)c1-c1ccccc1,67%
4,COc1cc(=O)oc(C)c1/C=C/c1ccccc1,67%

# Tested on: Fusarium oxysporum
# Experiment: Percent growth of Fusarium oxysporum after 72 hours of incubation
# Format: functional
# Parameters: concentration or dose not given beside the values
# Outline: as §1
row,Compound,Growth
1,COc1cc(C)oc(=O)c1-c1ccc(Cl)cc1,8%
2,CCCCCC/C=C/c1cc(C)oc(=O)c1,5%
3,COc1cc(=O)oc(C)c1-c1ccccc1,12%
4,COc1cc(=O)oc(C)c1/C=C/c1ccccc1,12%

# Tested on: Schizosaccharomyces pombe
# Experiment: Antimicrobial activity against Schizosaccharomyces pombe was determined after 48 hours of incubation
# Format: functional
# Outline: as §2
row,Compound,Activity
1,COc1cc(C)oc(=O)c1-c1ccc(Cl)cc1,0 mm
2,CCCCCC/C=C/c1cc(C)oc(=O)c1,29 mm
3,COc1cc(=O)oc(C)c1-c1ccccc1,0 mm
4,COc1cc(=O)oc(C)c1/C=C/c1ccccc1,0 mm

# Tested on: Globisporangium ultimum
# Experiment: Percent growth of Pythium ultimum after 72 hours of incubation
# Format: functional
# Parameters: concentration or dose not given beside the values
# Outline: as §1
row,Compound,Growth
1,COc1cc(C)oc(=O)c1-c1ccc(Cl)cc1,100%
2,CCCCCC/C=C/c1cc(C)oc(=O)c1,100%

# Tested on: Escherichia coli
# Experiment: Antimicrobial activity against Escherichia coli was determined after 96 hours of incubation
# Format: functional
# Outline: as §3
row,Compound,Activity
1,COc1cc(C)oc(=O)c1-c1ccc(Cl)cc1,18 mm
2,CCCCCC/C=C/c1cc(C)oc(=O)c1,20 mm
3,COc1cc(=O)oc(C)c1-c1ccccc1,6 mm
4,COc1cc(=O)oc(C)c1/C=C/c1ccccc1,6 mm

# Tested on: Candida albicans
# Experiment: Antimicrobial activity against Candida albicans was determined after 48 hours of incubation
# Format: functional
# Outline: as §2
row,Compound,Activity
1,COc1cc(C)oc(=O)c1-c1ccc(Cl)cc1,0 mm
2,CCCCCC/C=C/c1cc(C)oc(=O)c1,20 mm
3,COc1cc(=O)oc(C)c1-c1ccccc1,0 mm
4,COc1cc(=O)oc(C)c1/C=C/c1ccccc1,0 mm

# Tested on: Globisporangium ultimum
# Experiment: Percent growth of Pythium ultimum after 7 days of incubation
# Format: functional
# Parameters: concentration or dose not given beside the values
# Outline: as §1
row,Compound,Growth
1,COc1cc(C)oc(=O)c1-c1ccc(Cl)cc1,100%
2,CCCCCC/C=C/c1cc(C)oc(=O)c1,100%

# Tested on: Fusarium oxysporum
# Experiment: Percent growth of Fusarium oxysporum after 7 days of incubation
# Format: functional
# Parameters: concentration or dose not given beside the values
# Outline: as §1
row,Compound,Growth
1,COc1cc(C)oc(=O)c1-c1ccc(Cl)cc1,60%
2,CCCCCC/C=C/c1cc(C)oc(=O)c1,30%
3,COc1cc(=O)oc(C)c1-c1ccccc1,51%
4,COc1cc(=O)oc(C)c1/C=C/c1ccccc1,51%

# Tested on: Staphylococcus aureus
# Experiment: Antimicrobial activity against Staphylococcus aureus was determined after 96 hours of incubation
# Format: functional
# Outline: as §3
row,Compound,Activity
1,COc1cc(C)oc(=O)c1-c1ccc(Cl)cc1,0 mm
2,CCCCCC/C=C/c1cc(C)oc(=O)c1,18 mm
3,COc1cc(=O)oc(C)c1-c1ccccc1,0 mm
4,COc1cc(=O)oc(C)c1/C=C/c1ccccc1,0 mm

# Tested on: Aspergillus niger
# Experiment: Percent growth of Aspergillus niger after 72 hours of incubation
# Format: functional
# Parameters: concentration or dose not given beside the values
# Outline: as §1
row,Compound,Growth
1,COc1cc(C)oc(=O)c1-c1ccc(Cl)cc1,>95%
2,CCCCCC/C=C/c1cc(C)oc(=O)c1,89%
3,COc1cc(=O)oc(C)c1-c1ccccc1,71%
4,COc1cc(=O)oc(C)c1/C=C/c1ccccc1,71%

# Tested on: Botrytis cinerea
# Experiment: Percent growth of Botrytis cinerea after 72 hours of incubation
# Format: functional
# Parameters: concentration or dose not given beside the values
# Outline: as §1
row,Compound,Growth
1,COc1cc(C)oc(=O)c1-c1ccc(Cl)cc1,58%
2,CCCCCC/C=C/c1cc(C)oc(=O)c1,42%
3,COc1cc(=O)oc(C)c1-c1ccccc1,47%
4,COc1cc(=O)oc(C)c1/C=C/c1ccccc1,47%

# Tested on: Botrytis cinerea
# Experiment: Percent growth of Botrytis cinerea after 7 days of incubation
# Format: functional
# Parameters: concentration or dose not given beside the values
# Outline: as §1
row,Compound,Growth
1,COc1cc(C)oc(=O)c1-c1ccc(Cl)cc1,100%
2,CCCCCC/C=C/c1cc(C)oc(=O)c1,100%
3,COc1cc(=O)oc(C)c1-c1ccccc1,100%
4,COc1cc(=O)oc(C)c1/C=C/c1ccccc1,100%
